Test [1] has as its system Nakaseomyces glabratus. As to the kind of experiment: Antimicrobial activity against flucytosine, azole, and caspofungin resistant Candida glabrata bloodstream isolate 4 harboring FKS2 T1988C mutation and overexpressing CDR1 and CDR2 genes serially obtained from hematopoietic stem cell transplant recipient by Etest. Format: functional. The essentials: (§1)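 MICs by Etest following the strip maker's instructions, with C. parapsilosis ATCC 22019 as control strain. FLC, VRC and 5FC were interpreted by published CLSI criteria. For caspofungin a susceptibility breakpoint of ≤2 mg/liter was used. Isolates were serial C. glabrata blood-culture isolates from one patient, judged the same genotype by PCR of 8 microsatellite regions with fluorescent primers.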

Test [2] relates to Nakaseomyces glabratus. As to the kind of experiment: Antimicrobial activity against flucytosine, azole, and caspofungin resistant Candida glabrata bloodstream isolate 5 harboring FKS2 T1988C mutation and overexpressing CDR1 and CDR2 genes serially obtained from hematopoietic stem cell transplant recipient by Etest. Format: functional. The essentials: as §1
In test [3] the test system is Nakaseomyces glabratus. As to the kind of experiment: Antimicrobial activity against flucytosine, azole, and caspofungin resistant Candida glabrata bloodstream isolate 2 harboring Fur1 G190D mutation serially obtained from hematopoietic stem cell transplant recipient by Etest.
Test [4] relates to Nakaseomyces glabratus. Kind of test: Antimicrobial activity against flucytosine, azole, and caspofungin resistant Candida glabrata bloodstream isolate 3 harboring Fur1 G190D mutation serially obtained from hematopoietic stem cell transplant recipient by Etest.
Test [5] has as its system Nakaseomyces glabratus. Kind of test: Antimicrobial activity against flucytosine, azole, and caspofungin resistant Candida glabrata bloodstream isolate 1 serially obtained from hematopoietic stem cell transplant recipient by Etest. Format: functional. The essentials:
as §1

Values after ≈ are worked out from the molar mass of the structure shown.

On to `C[C@@H]1[C@H](O)[C@@H](C)/C=C/C=C/C=C/C=C/C=C/C=C/C=C/[C@H](O[C@@H]2O[C@H](C)[C@@H](O)[C@H](N)[C@@H]2O)C[C@@H]2O[C@](O)(C[C@@H](O)C[C@@H](O)[C@H](O)CC[C@@H](O)C[C@@H](O)CC(=O)O[C@H]1C)C[C@H](O)[C@H]2C(=O)O` [AMPHOTERICIN B], for which the MIC against Nakaseomyces glabratus [1] is 0.75 µg/mL (≈ 0.812 µM); with Nakaseomyces glabratus [2] it was 0.75 µg/mL (≈ 0.812 µM); in the test on Nakaseomyces glabratus [3] it was 2 µg/mL (≈ 2.16 µM); in the test with Nakaseomyces glabratus [4] it was 0.75 µg/mL (≈ 0.812 µM).
Consider `CC[C@H](C)C[C@H](C)CCCCCCCCC(=O)N[C@H]1C[C@@H](O)[C@@H](NCCN)NC(=O)[C@@H]2[C@@H](O)CCN2C(=O)[C@H]([C@H](O)CCN)NC(=O)[C@H]([C@H](O)[C@@H](O)c2ccc(O)cc2)NC(=O)[C@@H]2C[C@@H](O)CN2C(=O)[C@H]([C@@H](C)O)NC1=O` [CASPOFUNGIN], for which the MIC is 0.19 µg/mL (≈ 0.174 µM) against Nakaseomyces glabratus [5]; more than 32 µg/mL with Nakaseomyces glabratus [1]; more than 32 µg/mL in the test with Nakaseomyces glabratus [2]; 0.125 µg/mL (≈ 0.114 µM) against Nakaseomyces glabratus [3]; 0.125 µg/mL (≈ 0.114 µM) against Nakaseomyces glabratus [4].
Take `OC(Cn1cncn1)(Cn1cncn1)c1ccc(F)cc1F` [FLUCONAZOLE]: the MIC in the test on Nakaseomyces glabratus [1] was more than 256 µg/mL; in the test with Nakaseomyces glabratus [2], more than 256 µg/mL; in the test with Nakaseomyces glabratus [3] it was 2 µg/mL (≈ 6.53 µM); with Nakaseomyces glabratus [4] it was 1 µg/mL (≈ 3.27 µM).
As to `Nc1nc(=O)[nH]cc1F` [FLUCYTOSINE], the MIC against Nakaseomyces glabratus [5] is 0.004 µg/mL (≈ 0.031 µM); against Nakaseomyces glabratus [1] it was 0.004 µg/mL (≈ 0.031 µM); against Nakaseomyces glabratus [2] it was 0.004 µg/mL (≈ 0.031 µM); in the test with Nakaseomyces glabratus [3], more than 32 µg/mL; against Nakaseomyces glabratus [4], more than 32 µg/mL.
With `C[C@@H](c1ncncc1F)[C@](O)(Cn1cncn1)c1ccc(F)cc1F` [VORICONAZOLE], the minimal inhibitory concentration (MIC) is 0.25 µg/mL (≈ 0.716 µM) against Nakaseomyces glabratus [5]; 12 µg/mL (≈ 34.4 µM) in the test on Nakaseomyces glabratus [1]; 16 µg/mL (≈ 45.8 µM) in the test on Nakaseomyces glabratus [2]; 0.125 µg/mL (≈ 0.358 µM) against Nakaseomyces glabratus [3]; 0.047 µg/mL (≈ 0.135 µM) with Nakaseomyces glabratus [4].

The record behind these values is ChEMBL document CHEMBL1240383, “Acquisition of flucytosine, azole, and caspofungin resistance in Candida glabrata bloodstream isolates serially obtained from a hematopoietic stem cell transplant recipient” (2010).
